Measurements: ChEMBL document CHEMBL1148520, “5-(Dimethoxymethyl)-2'-deoxyuridine: a novel gem diether nucleoside with anti-orthopoxvirus activity” (J Med Chem, 2006)

What was measured:
[1] = tested on: HFF; assay: Cytotoxicity against HFF cell line by neutral red toxicity assay; format: functional; details: Homo sapiens
Summary of the method: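 Confluent uninfected HFF monolayers exposed to various drug concentrations for 7 days at 37 °C. Viability read by neutral red uptake. CC50 is the concentration reducing neutral red uptake by 50%.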

[2] = tested on: Cowpox virus; assay: Antiviral activity against cowpox virus Brighton measured as cytopathogenicity in HFF cells; format: functional, organism-based
[3] = tested on: Cowpox virus; assay: Antiviral activity against cowpox virus Brighton by plaque reduction in HFF cells; format: functional, organism-based
[4] = tested on: Vaccinia virus; assay: Antiviral activity against vaccinia virus Copenhagen assessed as plaque reduction in HFF cells; format: functional, organism-based; details: Orthopoxvirus vaccinia

In the case of `O=c1[nH]c(=O)n(C2CC(O)[C@@H](CO)O2)cc1C1OCCO1` (single isomer, unassigned), the CC50 [1] is reported as > 300 µM and the EC50 [2] is reported as > 300 µM.

`CCOC(OCC)c1cn(C2C[C@H](OC(C)=O)[C@@H](COC(C)=O)O2)c(=O)[nH]c1=O` (stereo not given in full) was tested, and the EC50 [3] was 25.8 µM, the CC50 [1] was > 300 µM and the EC50 [4] was 79 µM. For the same compound, the EC50 [2] was 52.4 µM.

`Nc1ccn(C[C@@H](CO)OCP(=O)(O)O)c(=O)n1` [CIDOFOVIR] was tested, and the EC50 [3] was 9 µM, the CC50 [1] was > 300 µM and the EC50 [4] was 9 µM. For the same compound, the EC50 [2] was 8.3 µM.

In the case of `CC(=O)OC[C@H]1OC(n2cc(C3OCCO3)c(=O)[nH]c2=O)C[C@@H]1OC(C)=O` (stereo not given in full), the CC50 [1] is reported as > 300 µM and the EC50 [2] is reported as > 300 µM.

With `CCOC(OCC)c1cn(C2C[C@H](O)[C@@H](CO)O2)c(=O)[nH]c1=O` (stereo not given in full) the CC50 [1] was > 300 µM and the EC50 [2] was > 60 µM.

For `CC(=O)OC[C@H]1OC(n2cc(C=O)c(=O)[nH]c2=O)C[C@@H]1OC(C)=O` (stereo not given in full), the CC50 [1] was > 300 µM and the EC50 [2] was > 300 µM.

For `COC(OC)c1cn(C2C[C@H](OC(C)=O)[C@@H](COC(C)=O)O2)c(=O)[nH]c1=O` (stereo not given in full), the CC50 [1] was > 300 µM and the EC50 [2] was > 300 µM.

`O=c1[nH]c(=O)n(C2CC(O)[C@@H](CO)O2)cc1C1OCCCO1` (single isomer, unassigned) was tested, and the CC50 [1] was > 300 µM and the EC50 [2] was > 300 µM.

For `CC(=O)OC[C@H]1OC(n2cc(C3OCCCO3)c(=O)[nH]c2=O)C[C@@H]1OC(C)=O` (stereo not given in full), the CC50 [1] was > 300 µM and the EC50 [2] was > 300 µM.

`COC(OC)c1cn(C2C[C@H](O)[C@@H](CO)O2)c(=O)[nH]c1=O` (stereo not given in full) was tested, and the EC50 [3] was 7.4 µM, the CC50 [1] was > 300 µM and the EC50 [4] was 9 µM. For the same compound, the EC50 [2] was 11.7 µM.

In the case of `O=Cc1cn([C@H]2C[C@H](O)[C@@H](CO)O2)c(=O)[nH]c1=O`, the CC50 [1] is reported as > 300 µM and the EC50 [2] is reported as > 300 µM.

`COC(OC)c1cnc(O)nc1O` was tested, and the CC50 [1] was > 300 µM and the EC50 [2] was > 300 µM.
